Test results taken from ChEMBL document CHEMBL3102805, “Truncated Orexin Peptides: Structure-Activity Relationship Studies” (ACS Med Chem Lett, 2013).
Where a SMILES comes first, the peptide text is derived from it.

Assays:
[1] = biological target: T1, Orexin/Hypocretin receptor type 1 (Homo sapiens) (UniProt O43613); test: Agonist activity at human OX1 receptor overexpressed in CHO-RD-HGA16 cells assessed as calcium mobilization at 10 uM after 15 mins by fluorescence assay relative to control; format: functional, cell-based
T1 sequence (whole entry): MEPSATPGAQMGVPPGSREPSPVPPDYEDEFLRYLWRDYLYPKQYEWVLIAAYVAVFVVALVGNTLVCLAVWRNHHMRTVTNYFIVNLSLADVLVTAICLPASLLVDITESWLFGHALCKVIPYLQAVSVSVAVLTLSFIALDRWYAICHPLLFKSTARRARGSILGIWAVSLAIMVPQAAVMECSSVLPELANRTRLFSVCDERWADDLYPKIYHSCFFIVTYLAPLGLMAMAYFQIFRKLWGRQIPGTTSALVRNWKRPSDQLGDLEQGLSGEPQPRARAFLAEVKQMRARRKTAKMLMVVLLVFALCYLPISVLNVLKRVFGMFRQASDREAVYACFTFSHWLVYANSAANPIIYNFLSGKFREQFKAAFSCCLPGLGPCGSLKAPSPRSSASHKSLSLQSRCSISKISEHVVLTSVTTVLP

[2] = biological target: T2, Orexin/Hypocretin receptor type 1 (Homo sapiens, UniProt O43613); test: Agonist activity at human OX1 receptor overexpressed in CHO-RD-HGA16 cells assessed as calcium mobilization after 15 mins by fluorescence assay; format: functional, cell-based
T2 sequence (O43613 whole entry): T1 sequence (whole entry)
Outline: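 EC50 from 8-point half-log concentration-response curves. Values are means of at least three independent experiments in duplicate, with SEM, or means of two independent duplicate experiments.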

Orexin receptor type 2 = biological target: T3, Orexin receptor type 2 (Homo sapiens, UniProt O43614); test: Agonist activity at human OX2 receptor overexpressed in CHO-RD-HGA16 cells assessed as calcium mobilization after 15 mins by fluorescence assay; format: functional, cell-based
T3 sequence (O43614 whole entry): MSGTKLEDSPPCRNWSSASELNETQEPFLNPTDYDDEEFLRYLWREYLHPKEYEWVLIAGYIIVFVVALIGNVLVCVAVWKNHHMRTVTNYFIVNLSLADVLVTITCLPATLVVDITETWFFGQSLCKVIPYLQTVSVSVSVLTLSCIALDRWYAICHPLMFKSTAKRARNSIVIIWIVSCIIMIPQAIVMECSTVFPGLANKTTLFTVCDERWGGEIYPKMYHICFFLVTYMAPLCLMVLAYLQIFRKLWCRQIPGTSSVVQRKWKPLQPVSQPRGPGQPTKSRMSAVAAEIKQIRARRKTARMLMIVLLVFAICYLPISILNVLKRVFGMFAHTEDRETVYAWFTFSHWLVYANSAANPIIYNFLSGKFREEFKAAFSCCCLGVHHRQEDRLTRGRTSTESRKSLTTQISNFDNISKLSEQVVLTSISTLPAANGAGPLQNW

Homo sapiens = species: Homo sapiens; test: Selectivity ratio of EC50 for human OX2 receptor to EC50 for human OX1 receptor

CC[C@H](C)[C@H](NC(=O)CNC(=O)[C@H](C)NC(=O)[C@H](C)NC(=O)[C@H](Cc1cnc[nH]1)NC(=O)[C@H](CC(N)=O)NC(=O)CNC(=O)[C@H](C)NC(=O)CNC(=O)[C@@H](N)Cc1cnc[nH]1)C(=O)N[C@@H](CC(C)C)C(=O)N[C@H](C(=O)N[C@@H](CC(C)C)C(N)=O)[C@@H](C)O (H-HGAGNHAAGILTL-NH2)
Calcium response at 10 uM relative to control [1]: < 50%

CC[C@H](C)[C@H](NC(=O)CNC(=O)[C@H](C)NC(=O)[C@H](C)NC(=O)[C@H](Cc1cnc[nH]1)NC(=O)[C@H](CC(N)=O)NC(=O)CNC(=O)[C@H](CO)NC(=O)[C@H](C)NC(=O)[C@H](CCC(N)=O)NC(=O)[C@H](CC(C)C)NC(=O)[C@H](CC(C)C)NC(=O)[C@H](CCCNC(=N)N)NC(=O)[C@H](CCC(N)=O)NC(=O)[C@H](CC(C)C)NC(=O)[C@@H](N)CCCNC(=N)N)C(=O)N[C@@H](CC(C)C)C(=O)N[C@H](C(=O)N[C@@H](CCSC)C(N)=O)[C@@H](C)O (H-RLQRLLQASGNHAAGILTM-NH2)
EC50 [2]: 144 nM
EC50 (Orexin receptor type 2): 99.3 nM
Ratio EC50 (Homo sapiens): 0.7

CC[C@H](C)[C@H](NC(=O)CNC(=O)[C@H](C)NC(=O)[C@H](C)NC(=O)[C@H](Cc1cnc[nH]1)NC(=O)[C@H](CC(N)=O)NC(=O)CNC(=O)[C@H](C)NC(=O)CNC(=O)[C@H](Cc1cnc[nH]1)NC(=O)[C@H](CC(C)C)NC(=O)[C@H](CC(C)C)NC(=O)[C@H](C)NC(=O)[C@@H](N)Cc1ccc(O)cc1)C(=O)N[C@@H](CC(C)C)C(=O)N[C@H](C(=O)N[C@@H](CC(C)C)C(N)=O)[C@@H](C)O (H-YALLHGAGNHAAGILTL-NH2)
EC50 [2]: 78.9 nM
EC50 (Orexin receptor type 2): 439 nM
Ratio EC50 (Homo sapiens): 5.6

CC[C@H](C)[C@H](NC(=O)CNC(=O)[C@H](C)NC(=O)[C@H](C)NC(=O)[C@H](Cc1cnc[nH]1)NC(=O)[C@H](CC(N)=O)NC(=O)CNC(=O)[C@H](C)NC(=O)CNC(=O)[C@H](Cc1cnc[nH]1)NC(=O)[C@H](CC(C)C)NC(=O)[C@H](C)NC(=O)[C@H](CCC(=O)O)NC(=O)[C@@H](N)Cc1ccc(O)cc1)C(=O)N[C@@H](CC(C)C)C(=O)N[C@H](C(=O)N[C@@H](CC(C)C)C(N)=O)[C@@H](C)O (H-YEALHGAGNHAAGILTL-NH2)
EC50 [2]: 212 nM
EC50 (Orexin receptor type 2): 1890 nM
Ratio EC50 (Homo sapiens): 8.9

CC[C@H](C)[C@H](NC(=O)CNC(=O)[C@H](C)NC(=O)[C@H](C)NC(=O)[C@H](Cc1cnc[nH]1)NC(=O)[C@H](CC(N)=O)NC(=O)CNC(=O)[C@H](C)NC(=O)CNC(=O)[C@H](Cc1cnc[nH]1)NC(=O)[C@H](C)NC(=O)[C@H](CC(C)C)NC(=O)[C@H](CCC(=O)O)NC(=O)[C@@H](N)Cc1ccc(O)cc1)C(=O)N[C@@H](CC(C)C)C(=O)N[C@H](C(=O)N[C@@H](CC(C)C)C(N)=O)[C@@H](C)O (H-YELAHGAGNHAAGILTL-NH2)
EC50 [2]: 3230 nM
EC50 (Orexin receptor type 2): 7850 nM
Ratio EC50 (Homo sapiens): 2.4

CC[C@H](C)[C@H](NC(=O)CNC(=O)[C@H](C)NC(=O)[C@H](C)NC(=O)[C@H](Cc1cnc[nH]1)NC(=O)[C@H](CC(N)=O)NC(=O)CNC(=O)[C@H](C)NC(=O)CNC(=O)[C@H](C)NC(=O)[C@H](CC(C)C)NC(=O)[C@H](CC(C)C)NC(=O)[C@H](CCC(=O)O)NC(=O)[C@@H](N)Cc1ccc(O)cc1)C(=O)N[C@@H](CC(C)C)C(=O)N[C@H](C(=O)N[C@@H](CC(C)C)C(N)=O)[C@@H](C)O (H-YELLAGAGNHAAGILTL-NH2)
EC50 [2]: 493 nM
EC50 (Orexin receptor type 2): 1910 nM
Ratio EC50 (Homo sapiens): 3.9

CC[C@H](C)[C@H](NC(=O)CNC(=O)[C@H](C)NC(=O)[C@H](C)NC(=O)[C@H](Cc1cnc[nH]1)NC(=O)[C@H](CC(N)=O)NC(=O)CNC(=O)[C@H](C)NC(=O)[C@H](C)NC(=O)[C@H](Cc1cnc[nH]1)NC(=O)[C@H](CC(C)C)NC(=O)[C@H](CC(C)C)NC(=O)[C@H](CCC(=O)O)NC(=O)[C@@H](N)Cc1ccc(O)cc1)C(=O)N[C@@H](CC(C)C)C(=O)N[C@H](C(=O)N[C@@H](CC(C)C)C(N)=O)[C@@H](C)O (H-YELLHAAGNHAAGILTL-NH2)
EC50 [2]: 422 nM
EC50 (Orexin receptor type 2): 1440 nM
Ratio EC50 (Homo sapiens): 3.4

CC[C@H](C)[C@H](NC(=O)CNC(=O)[C@H](C)NC(=O)[C@H](C)NC(=O)[C@H](Cc1cnc[nH]1)NC(=O)[C@H](CC(N)=O)NC(=O)[C@H](C)NC(=O)[C@H](C)NC(=O)CNC(=O)[C@H](Cc1cnc[nH]1)NC(=O)[C@H](CC(C)C)NC(=O)[C@H](CC(C)C)NC(=O)[C@H](CCC(=O)O)NC(=O)[C@@H](N)Cc1ccc(O)cc1)C(=O)N[C@@H](CC(C)C)C(=O)N[C@H](C(=O)N[C@@H](CC(C)C)C(N)=O)[C@@H](C)O (H-YELLHGAANHAAGILTL-NH2)
EC50 [2]: 1040 nM
EC50 (Orexin receptor type 2): 1360 nM
Ratio EC50 (Homo sapiens): 1.3

CC[C@H](C)[C@H](NC(=O)CNC(=O)[C@H](C)NC(=O)[C@H](C)NC(=O)[C@H](Cc1cnc[nH]1)NC(=O)[C@H](C)NC(=O)CNC(=O)[C@H](C)NC(=O)CNC(=O)[C@H](Cc1cnc[nH]1)NC(=O)[C@H](CC(C)C)NC(=O)[C@H](CC(C)C)NC(=O)[C@H](CCC(=O)O)NC(=O)[C@@H](N)Cc1ccc(O)cc1)C(=O)N[C@@H](CC(C)C)C(=O)N[C@H](C(=O)N[C@@H](CC(C)C)C(N)=O)[C@@H](C)O (H-YELLHGAGAHAAGILTL-NH2)
EC50 [2]: 3070 nM
EC50 (Orexin receptor type 2): 2320 nM
Ratio EC50 (Homo sapiens): 0.8

CC[C@H](C)[C@H](NC(=O)CNC(=O)[C@H](C)NC(=O)[C@H](C)NC(=O)[C@H](C)NC(=O)[C@H](CC(N)=O)NC(=O)CNC(=O)[C@H](C)NC(=O)CNC(=O)[C@H](Cc1cnc[nH]1)NC(=O)[C@H](CC(C)C)NC(=O)[C@H](CC(C)C)NC(=O)[C@H](CCC(=O)O)NC(=O)[C@@H](N)Cc1ccc(O)cc1)C(=O)N[C@@H](CC(C)C)C(=O)N[C@H](C(=O)N[C@@H](CC(C)C)C(N)=O)[C@@H](C)O (H-YELLHGAGNAAAGILTL-NH2)
EC50 [2]: 3060 nM
EC50 (Orexin receptor type 2): 1580 nM
Ratio EC50 (Homo sapiens): 0.5

CC[C@H](C)[C@H](NC(=O)CNC(=O)[C@H](C)NC(=O)[C@H](C)NC(=O)[C@H](Cc1cnc[nH]1)NC(=O)[C@H](CC(N)=O)NC(=O)CNC(=O)[C@H](C)NC(=O)[C@@H]1CCCN1C(=O)[C@H](Cc1cnc[nH]1)NC(=O)[C@H](CC(C)C)NC(=O)[C@H](CC(C)C)NC(=O)[C@H](CCC(=O)O)NC(=O)[C@@H](N)Cc1ccc(O)cc1)C(=O)N[C@@H](CC(C)C)C(=O)N[C@H](C(=O)N[C@@H](CC(C)C)C(N)=O)[C@@H](C)O (H-YELLHPAGNHAAGILTL-NH2)
EC50 [2]: 2480 nM
EC50 (Orexin receptor type 2): 2180 nM
Ratio EC50 (Homo sapiens): 0.9

CC[C@H](C)[C@H](NC(=O)CNC(=O)[C@H](C)NC(=O)[C@H](C)NC(=O)[C@H](Cc1cnc[nH]1)NC(=O)[C@H](CC(N)=O)NC(=O)CNC(=O)[C@H](C)NC(=O)CNC(=O)[C@@H]1CCCN1C(=O)[C@H](CC(C)C)NC(=O)[C@H](CC(C)C)NC(=O)[C@H](CCC(=O)O)NC(=O)[C@@H](N)Cc1ccc(O)cc1)C(=O)N[C@@H](CC(C)C)C(=O)N[C@H](C(=O)N[C@@H](CC(C)C)C(N)=O)[C@@H](C)O (H-YELLPGAGNHAAGILTL-NH2)
EC50 [2]: 1200 nM
EC50 (Orexin receptor type 2): 1990 nM
Ratio EC50 (Homo sapiens): 1.7

CC[C@H](C)[C@H](NC(=O)CNC(=O)[C@H](C)NC(=O)[C@H](C)NC(=O)[C@H](Cc1cnc[nH]1)NC(=O)[C@H](CC(N)=O)NC(=O)CNC(=O)[C@H](C)NC(=O)CNC(=O)[C@H](Cc1cnc[nH]1)NC(=O)[C@@H]1CCCN1C(=O)[C@H](CC(C)C)NC(=O)[C@H](CCC(=O)O)NC(=O)[C@@H](N)Cc1ccc(O)cc1)C(=O)N[C@@H](CC(C)C)C(=O)N[C@H](C(=O)N[C@@H](CC(C)C)C(N)=O)[C@@H](C)O (H-YELPHGAGNHAAGILTL-NH2)
EC50 [2]: 1130 nM
EC50 (Orexin receptor type 2): 1610 nM
Ratio EC50 (Homo sapiens): 1.4

CC[C@H](C)[C@H](NC(=O)CNC(=O)[C@H](C)NC(=O)[C@H](C)NC(=O)[C@H](Cc1cnc[nH]1)NC(=O)[C@H](CC(N)=O)NC(=O)CNC(=O)[C@H](C)NC(=O)CNC(=O)[C@H](Cc1cnc[nH]1)NC(=O)[C@H](CC(C)C)NC(=O)[C@@H]1CCCN1C(=O)[C@H](CCC(=O)O)NC(=O)[C@@H](N)Cc1ccc(O)cc1)C(=O)N[C@@H](CC(C)C)C(=O)N[C@H](C(=O)N[C@@H](CC(C)C)C(N)=O)[C@@H](C)O (H-YEPLHGAGNHAAGILTL-NH2)
EC50 [2]: 865 nM
EC50 (Orexin receptor type 2): 1010 nM
Ratio EC50 (Homo sapiens): 1.2

CC[C@H](C)[C@H](NC(=O)CNC(=O)[C@H](C)NC(=O)[C@H](C)NC(=O)[C@H](Cc1cnc[nH]1)NC(=O)[C@H](CC(N)=O)NC(=O)CNC(=O)[C@H](C)NC(=O)CNC(=O)[C@H](Cc1cnc[nH]1)NC(=O)[C@H](CC(C)C)NC(=O)[C@H](CC(C)C)NC(=O)[C@@H]1CCCN1C(=O)[C@@H](N)Cc1ccc(O)cc1)C(=O)N[C@@H](CC(C)C)C(=O)N[C@H](C(=O)N[C@@H](CC(C)C)C(N)=O)[C@@H](C)O (H-YPLLHGAGNHAAGILTL-NH2)
EC50 [2]: 143 nM
EC50 (Orexin receptor type 2): 729 nM
Ratio EC50 (Homo sapiens): 5.1
